Calls of active or inactive are those of the source. The calls are words filed in the database; no cut-off is given here.
Key:
[1] = biological target: T1, Serine/threonine-protein kinase B-raf (Homo sapiens, UniProt P15056, V600E); test: Binding affinity to BRAF V600E mutant
[2] = biological target: T1, Serine/threonine-protein kinase B-raf; test: Inhibition of BRAF V600E mutant-dependent MEK phosphorylation in A375 cells; type: cell-based, A-375
[3] = Oral bioavailability in rat; type: ADME, organism-based; settings: in vivo
Outline: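 Oral bioavailability (%F) was measured in rats, generally dosing the hydrochloride salt; some compounds were given as free base.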

Mus musculus [4] = test: Inhibition of BRAF V600E mutant-dependent MEK phosphorylation in Colo205 cells xenografted in nude mouse at 100 mg/kg, po bid for 5 days measured at 10 hrs post-dose; type: functional; settings: COLO 205
Outline: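 Colo-205 xenograft mice were dosed orally at 100 mg/kg bid. On day 5 of dosing, tumor tissue was collected 10 h post-dose and phosphorylated MEK levels were measured against vehicle.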

Mus musculus [5] = test: Inhibition of BRAF V600E mutant-dependent MEK phosphorylation in Colo205 cells xenografted in nude mouse assessed as compound concentration in plasma required for maximum % inhibition; type: functional
[6] = AUC in mouse plasma at 30 mg/kg, po; type: ADME, organism-based; parameters: dose 30 mg/kg, route oral
Outline: (§1)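 Compound given orally to mice at the stated dose. Plasma exposure reported as AUC in μM × h.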

Mus musculus [7] = test: Inhibition of BRAF V600E mutant-dependent MEK phosphorylation in Colo205 cells xenografted in nude mouse assessed as compound concentration in tumor required for maximum % inhibition; type: functional
Mus musculus [8] = test: Toxicity in nude mouse xenografted with human COLO205 cells assessed as body weight loss at 30 to 100 mg/kg, po bid upto 15 days; type: organism-based, COLO 205; parameters: dose 30-100 mg/kg, route oral; settings: in vivo, 360 h
Outline: (§2)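 Body weight was monitored in Colo-205 xenograft-bearing mice during oral bid dosing, with maximum % loss recorded. Monitoring continued after dosing stopped to assess reversibility.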

COLO 205 [9] = test: Antitumor activity against human COLO205 cells xenografted in nude mouse assessed as tumor regression at 100 mg/kg, po bid upto 15 days; type: functional
Outline: (§3)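 Mice bearing Colo-205 tumors were dosed orally bid at 30, 55 or 100 mg/kg and compared with a vehicle control group. Tumor growth was followed over the dosing period, […]. Outcomes recorded were stasis, regrowth, incidence of regressions and % growth inhibition. Significance was tested against vehicle.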

Mus musculus [10] = test: Inhibition of BRAF V600E mutant-dependent MEK phosphorylation in Colo205 cells xenografted in nude mouse at 100 mg/kg, po bid for 5 days measured at 24 hrs post-dose; type: functional; settings: COLO 205
COLO 205 [11] = test: Antitumor activity against human COLO205 cells xenografted in nude mouse assessed as tumor stasis at 100 mg/kg, po bid upto 15 days; type: functional, organism-based; parameters: dose 100 mg/kg; outline: as §3
COLO 205 [12] = test: Antitumor activity against human COLO205 cells xenografted in nude mouse assessed as tumor stasis at 100 mg/kg, po bid upto 8 days; type: functional, organism-based; parameters: dose 100 mg/kg; outline: as §3
COLO 205 [13] = test: Antitumor activity against human COLO205 cells xenografted in nude mouse assessed as tumor stasis at > 100 mg/kg, […]; type: functional, organism-based; parameters: dose 100 mg/kg
COLO 205 [14] = test: Antitumor activity against human COLO205 cells xenografted in nude mouse assessed as tumor stasis at 55 mg/kg, po bid upto 8 days; type: functional, organism-based; parameters: dose 55 mg/kg; outline: as §3
Mus musculus [15] = test: Toxicity in nude mouse xenografted with human COLO205 cells assessed as body weight loss at 10 to 100 mg/kg, po bid upto 15 days; type: organism-based, COLO 205; parameters: dose 10-100 mg/kg, route oral; settings: in vivo, 360 h; outline: as §2
[16] = AUC in mouse plasma at 100 mg/kg, po; type: ADME, organism-based; parameters: dose 100 mg/kg, route oral; outline: as §1
COLO 205 [17] = test: Antitumor activity against human COLO205 cells xenografted in nude mouse assessed as complete suppression of tumor regrowth at 100 mg/kg, po bid before 15 days; type: functional, organism-based; parameters: dose 100 mg/kg; outline: as §3
COLO 205 [18] = test: Antitumor activity against human COLO205 cells xenografted in nude mouse assessed as tumor growth inhibition at 100 mg/kg, po bid upto 8 days; type: functional; settings: COLO 205, 192 h, read-out: TGI; outline: as §3
COLO 205 [19] = test: Antitumor activity against human COLO205 cells xenografted in nude mouse assessed as tumor growth inhibition at 55 mg/kg, po bid upto 8 days; type: functional; settings: COLO 205, 192 h, read-out: TGI; outline: as §3

T1 sequence (P15056 2-766 V600E limits assumed): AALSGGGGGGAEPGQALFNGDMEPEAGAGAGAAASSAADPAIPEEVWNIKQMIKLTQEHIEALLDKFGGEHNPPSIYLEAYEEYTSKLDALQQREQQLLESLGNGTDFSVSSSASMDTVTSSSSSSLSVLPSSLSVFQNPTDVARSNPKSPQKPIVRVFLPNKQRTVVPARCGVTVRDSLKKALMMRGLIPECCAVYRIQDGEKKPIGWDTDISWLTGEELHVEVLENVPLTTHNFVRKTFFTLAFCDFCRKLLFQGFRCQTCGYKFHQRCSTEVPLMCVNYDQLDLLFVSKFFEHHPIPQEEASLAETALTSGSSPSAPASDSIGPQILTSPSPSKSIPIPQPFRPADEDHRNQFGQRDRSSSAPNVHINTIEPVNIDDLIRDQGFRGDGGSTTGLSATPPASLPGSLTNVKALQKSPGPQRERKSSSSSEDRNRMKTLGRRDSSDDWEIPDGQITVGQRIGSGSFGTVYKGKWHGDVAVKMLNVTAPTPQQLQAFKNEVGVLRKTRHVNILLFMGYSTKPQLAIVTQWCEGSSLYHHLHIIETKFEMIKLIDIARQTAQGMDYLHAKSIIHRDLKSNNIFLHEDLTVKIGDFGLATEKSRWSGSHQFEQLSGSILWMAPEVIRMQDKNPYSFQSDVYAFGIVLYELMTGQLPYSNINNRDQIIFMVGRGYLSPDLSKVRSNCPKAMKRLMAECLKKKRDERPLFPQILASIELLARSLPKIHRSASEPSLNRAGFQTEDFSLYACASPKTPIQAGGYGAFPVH

Kd [1]	IC50 [2]	bioavailability [3]	SMILES	also measured
48 nM	59 nM	–	COCCOc1cc2c(Oc3cccc(NC(=O)Nc4cc(C(C)(C)C)on4)c3)ncnc2cc1OC	–
56 nM	96 nM	18%	COc1cc2c(Oc3cccc(NC(=O)Nc4cc(C(C)(C)C)on4)c3)ncnc2cc1OCCCN1CCOCC1	–
90 nM	10000 nM	–	COc1cccc(NC(=O)Nc2cccc(Oc3ncnc4cc(OC)c(OC)cc34)c2)c1	–
40 nM	82 nM	–	COc1cc2ncnc(Nc3cccc(NC(=O)Nc4cc(C(C)(C)C)on4)c3)c2cc1OC	–
–	–	1.9%	COc1cc2ncnc(Nc3cccc(NC(=O)Nc4cc(C(C)(C)C)on4)c3)c2cc1OC.Cl	–
–	–	30%	CCOc1cc2c(Oc3cccc(NC(=O)Nc4cc(C(C)(C)C)on4)c3)ncnc2cc1OC.Cl	–
46 nM	1660 nM	–	COc1cc2ncnc(Oc3cccc(NC(=O)Nc4cccc(C(F)(F)F)c4)c3)c2cc1OC	–
57 nM	110 nM	< 1%	COc1cc2c(Oc3cccc(NC(=O)Nc4cc(C(C)(C)C)on4)c3)ncnc2cc1O	–
82 nM	173 nM	–	CCOc1cc2ncnc(Oc3cccc(NC(=O)Nc4cc(C(C)(C)C)on4)c3)c2cc1OC	–
99 nM	229 nM	–	COc1cc2ncnc(Oc3ccc(Cl)c(NC(=O)Nc4cc(C(C)(C)C)on4)c3)c2cc1OC	–
56 nM	113 nM	–	COc1cc2ncnc(Oc3ccc(F)c(NC(=O)Nc4cc(C(C)(C)C)on4)c3)c2cc1OC	–
–	–	20%	COc1cc2ncnc(Oc3cccc(NC(=O)Nc4cc(C(C)(C)C)on4)c3)c2cc1OCCCN1CCOCC1.Cl	–
–	–	16%	CCOc1cc2ncnc(Oc3cccc(NC(=O)Nc4cc(C(C)(C)C)on4)c3)c2cc1OC.Cl	–
–	–	22%	COc1cc2ncnc(Oc3cc(NC(=O)Nc4cc(C(C)(C)C)on4)ccc3F)c2cc1OC.Cl	–
38 nM	52 nM	11%	COc1cc2ncnc(Oc3cccc(NC(=O)Nc4cc(C(C)(C)C)on4)c3)c2cc1OCCN1CCOCC1	–
57 nM	100 nM	–	COCCOc1cc2ncnc(Oc3cccc(NC(=O)Nc4cc(C(C)(C)C)on4)c3)c2cc1OC	–
–	–	24%	COc1cc2ncnc(Sc3cccc(NC(=O)Nc4cc(C(C)(C)C)on4)c3)c2cc1OC.Cl	–
–	–	49%	COc1cc2ncnc(Oc3cccc(NC(=O)Nc4cc(C(C)(C)C)on4)c3)c2cc1OC.Cl	inhibition in vivo at 100 mg/kg (Mus musculus [4]): ≥ 50%; Activity (Mus musculus [5]): 2.5 µM; AUC [6]: 12.5 µM·h; Activity (Mus musculus [7]): 24 µM; Activity (Mus musculus [8]): 8%; Activity (COLO 205 [9]): 55%
96 nM	293 nM	–	COc1cc2ncnc(Oc3cccc(NC(=O)Nc4cc(C(C)(C)C)on4)c3)c2cc1OCCN1CCCCC1	–
–	–	13%	COCCOc1cc2c(Oc3cccc(NC(=O)Nc4cc(C(C)(C)C)on4)c3)ncnc2cc1OC.Cl	–

Kd [1]	IC50 [2]	bioavailability [3]	SMILES	also measured
46 nM	86 nM	–	COc1cc2ncnc(Oc3cccc(NC(=O)Nc4cc(C(C)(C)C)on4)c3)c2cc1O	–
29 nM	36 nM	–	COc1cc2ncnc(Oc3cccc(NC(=O)Nc4cc(C(C)(C)C)on4)c3)c2cc1OCCCN1CCOCC1	–
96 nM	290 nM	15%	COc1cc2ncnc(Oc3cccc(NC(=O)Nc4ccc(C(C)(C)C)cc4)c3)c2cc1OC	–
–	–	< 1%	COc1cc2ncnc(Nc3ccc(NC(=O)Nc4cc(C(C)(C)C)on4)cc3)c2cc1OC.Cl	–
370 nM	–	–	COc1cc2ncnc(Oc3cccc(NC(=O)Nc4ccccc4)c3)c2cc1OC	–
–	–	–	COc1cc2ncnc(Oc3cccc(NC(=O)Nc4cc(C(C)(C)C)on4)c3)c2cc1OC [listing 1 of 2 here]	inhibition (Mus musculus [10]): inactive; Activity (COLO 205 [11]): Active
73 nM	121 nM	–	COc1cc2ncnc(Oc3cccc(NC(=O)Nc4cc(C(C)(C)C)on4)c3)c2cc1OC [listing 2 of 2 here]	–
478 nM	–	–	COc1cc2ncnc(Nc3ccc(NC(=O)Nc4cc(C(C)(C)C)on4)cc3)c2cc1OC	–
38 nM	179 nM	–	COc1cc2ncnc(Oc3cccc(NC(=O)Nc4cc(C(C)(C)C)on4)c3C)c2cc1OC	–
–	–	–	COc1cc2ncnc(Sc3cccc(NC(=O)Nc4cc(C(C)(C)C)on4)c3)c2cc1OC [listing 1 of 2 here]	Activity (COLO 205 [12]): Active; Activity (COLO 205 [13]): inactive; Activity (COLO 205 [14]): Active
72 nM	62 nM	–	COc1cc2ncnc(Oc3cc(NC(=O)Nc4cc(C(C)(C)C)on4)ccc3F)c2cc1OC	–
67 nM	80 nM	–	CCOc1cc2c(Oc3cccc(NC(=O)Nc4cc(C(C)(C)C)on4)c3)ncnc2cc1OC	–
34 nM	165 nM	52%	COc1cc2c(Oc3cccc(NC(=O)Nc4cc(C(C)(C)C)on4)c3)ncnc2cc1OCCN1CCOCC1	inhibition in vivo at 100 mg/kg (Mus musculus [10]): 50%; Activity (Mus musculus [15]): Non-toxic; inhibition in vivo at 100 mg/kg (Mus musculus [4]): 70%; Activity (Mus musculus [5]): 2 µM; Activity (Mus musculus [7]): 11 µM; AUC [16]: 48 µM·h; Activity (Mus musculus [8]): Non-toxic; Activity (COLO 205 [17]): inactive; inhibition in vivo at 100 mg/kg (COLO 205 [18]): 65%
–	–	56%	COCCOc1cc2ncnc(Oc3cccc(NC(=O)Nc4cc(C(C)(C)C)on4)c3)c2cc1OC.Cl	–
30 nM	1850 nM	–	COc1cc2ncnc(Oc3cccc(NC(=O)Nc4ccc(Cl)cc4)c3)c2cc1OC	–
61 nM	118 nM	–	COc1cc2ncnc(Sc3cccc(NC(=O)Nc4cc(C(C)(C)C)on4)c3)c2cc1OC [listing 2 of 2 here]	inhibition in vivo at 100 mg/kg (Mus musculus [10]): 55%; inhibition in vivo at 55 mg/kg (COLO 205 [19]): 45%; Activity (Mus musculus [15]): Non-toxic; inhibition in vivo at 100 mg/kg (Mus musculus [4]): 75%; Activity (Mus musculus [5]): 0.2 µM; AUC [6]: 22 µM·h; Activity (Mus musculus [7]): 0.2 µM; Activity (Mus musculus [8]): Non-toxic; inhibition in vivo at 100 mg/kg (COLO 205 [18]): 45%
98 nM	696 nM	–	COc1cc2ncnc(Oc3cccc(NC(=O)Nc4ccc(Cl)c(C(F)(F)F)c4)c3)c2cc1OC	–
46 nM	113 nM	14%	COc1cc2ncnc(Oc3cc(NC(=O)Nc4cc(C(C)(C)C)on4)c(F)cc3F)c2cc1OC	–
36 nM	333 nM	–	COc1cc2ncnc(Oc3cccc(NC(=O)Nc4cccc(C(C)(C)C)c4)c3)c2cc1OC	–

— ChEMBL document CHEMBL1821605, “4-Quinazolinyloxy-diaryl ureas as novel BRAFV600E inhibitors” (Bioorg Med Chem Lett, 2011)
